In PMC11261619 (Journal of Agricultural and Food Chemistry, 2024):

Experiments:
[1] = biological target: T1, human OR11A1 (Homo sapiens, UniProt Q9GZK7); assay: cAMP luminescence; assay type: cell-based; conditions: for KFO screening signal on human OR11A1 relative to 3σ-threshold: each KFO 300 μmol/L, triplicate, normalized to response of OR11A1 to geosmin; for Concentration-dependent activation of OR11A1 (concentration–response validation): normalized to OR1A1 response to (R)-(−)-carvone (30 μmol/L), n = 3
T1 sequence (Q9GZK7 1-315): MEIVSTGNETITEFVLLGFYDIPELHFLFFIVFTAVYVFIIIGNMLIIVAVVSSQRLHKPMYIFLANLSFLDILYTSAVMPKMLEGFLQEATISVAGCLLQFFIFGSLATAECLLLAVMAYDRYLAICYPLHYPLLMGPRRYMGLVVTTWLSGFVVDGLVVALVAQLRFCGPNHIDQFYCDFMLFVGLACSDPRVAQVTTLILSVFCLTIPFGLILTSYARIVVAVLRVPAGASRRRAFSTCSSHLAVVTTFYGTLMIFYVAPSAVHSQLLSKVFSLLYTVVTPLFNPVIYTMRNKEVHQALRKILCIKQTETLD

[2] = biological target: T2, doOR11A1 (Dipodomys ordii, UniProt A0A1S3GF11); assay: cAMP luminescence; assay type: cell-based, Kangaroo rat (Dipodomys ordii)
T2 sequence (A0A1S3GF11 1-311): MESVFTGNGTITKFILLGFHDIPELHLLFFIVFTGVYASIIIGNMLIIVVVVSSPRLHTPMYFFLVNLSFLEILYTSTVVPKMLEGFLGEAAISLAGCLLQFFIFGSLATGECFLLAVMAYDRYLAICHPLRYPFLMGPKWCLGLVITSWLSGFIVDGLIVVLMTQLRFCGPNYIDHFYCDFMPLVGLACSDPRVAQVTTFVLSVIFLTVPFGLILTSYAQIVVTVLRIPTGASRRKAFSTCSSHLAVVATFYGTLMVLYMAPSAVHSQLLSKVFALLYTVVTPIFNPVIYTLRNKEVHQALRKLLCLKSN
Outline: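 HEK-293 cells (DMEM, 4.5 g/L glucose, 10% FBS, 2 mM L-glutamine, penicillin/streptomycin; 37 °C, 5% CO2) co-transfected via ViaFect with the ortholog coding region in IL-6-HaloTag-pFN210A and pGloSensor-22F. Luminescence was averaged before and after odorant application, then baseline-subtracted and mock-subtracted. Responses were normalized to OR1A1 response to (R)-(−)-carvone (30 μmol/L). EC50 came from nonlinear sigmoidal regression; mean ± SD, n = 3–6 independent transfections.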

Structure (SMILES) | KFO screening signal on human OR11A1 relative to 3σ-threshold [1] | Concentration-dependent activation of OR11A1 (concentration–response validation) [1] | Sensitivity of kangaroo rat receptor compared to its human ortholog ([2]; doOR11A1 vs human OR11A1) | Sensitivities of OR11A1 homologues across species compared to the human receptor ([2]; homologues across species vs human OR11A1) | Efficacy of response to geosmin among OR11A1 orthologs ([2]; normalized to OR1A1 response to (R)-(−)-carvone (30 μmol/L))
CSCCCO [methionol, 3-(methylsulfanyl) Propanol (methionol)] | reached the 3σ-threshold | could not be validated | – | – | –
C[C@H]1CCC[C@@]2(C)CCCC[C@]12O [geosmin, (4S,4aS,8aR)-4,8a-dimethyloctahydronaphthalen-4a(2H)-ol] | – | – | more than 100 fold | up to 100 fold | most effective responder
C=Cc1ccc(O)cc1 [4-ethenylphenol] | above the 3σ-threshold | could not be validated | – | – | –
CC12CCC(CC1)C(C)(C)O2 [1,8-cineol] | reached the 3σ-threshold | could not be validated | – | – | –
CCCCC(=O)OCC [ethyl pentanoate] | above the 3σ-threshold | could not be validated | – | – | –
